From ChEMBL document CHEMBL4304743, “Discovery of ( E)- N1-(3-Fluorophenyl)- N3-(3-(2-(pyridin-2-yl)vinyl)-1 H-indazol-6-yl)malonamide (CHMFL-KIT-033) as a Novel c-KIT T670I Mutant Selective Kinase Inhibitor for Gastrointestinal Stromal Tumors (GISTs)” (J Med Chem, 2019)
Activity calls are given as the source filed them. The calls are words filed in the database; no cut-off is given here.

Assays:
GISTT1 [1] = test: Antiproliferative activity against human GISTT1 cells harboring c-KIT 560 to 578 deletion mutant incubated for 72 hrs by CCK8 assay; type: functional; conditions: GISTT1, 72 h
Summary of the method: (§1)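 Adherent GIST cells seeded at 1.5-5 × 10^4 cells/mL and left overnight at 37 °C, 5% CO2. Medium then replaced with medium holding serial compound dilutions; 72 h incubation. Viability by CCK-8, absorbance at 450 nm, normalized to DMSO control; GI50 from dose-response fit.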

[2] = Cmax in mouse at 1 mg/kg, iv measured after 2 to 720 mins by LC-tandem mass spectrometry analysis; type: ADME, organism-based; design: dose 1 mg/kg, route intravenous; conditions: in vivo
Summary of the method: (§2)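 Mice dosed 1 mg/kg i.v. or 10 mg/kg p.o.; plasma drug levels by LC-MS/MS, parameters by noncompartmental analysis; values not from triplicate testing.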

[3] = tested on: Mast/stem cell growth factor receptor Kit (Homo sapiens), P10721 [UNDEFINED MUTATION]; test: Inhibition of c-KIT 560 to 578 deletion mutant in human GISTT1 cells assessed as reduction in AKT phosphorylation at S473 residue at 0.1 uM to 3 uM after 1 hr by Western blot analysis; type: cell-based
Summary of the method: (§3)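 Serial compound dilutions applied for 1 h to GIST-T1, GIST-T1-T670I (CRISPR/Cas9 T670I knock-in, clone confirmed by Sanger sequencing) or GIST-5R cells in DMEM with 10% FBS. Cells then lysed and phospho-proteins detected by standard Western blotting.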

GISTT1 [4] = test: Induction of apoptosis in human GISTT1 cells harboring c-KIT 560 to 578 deletion mutant assessed as increase in cleaved caspase level after 24 hrs by Western blot analysis; type: functional, cell-based
[5] = molecular target: Serine/threonine-protein kinase Nek1 (Homo sapiens) (UniProt Q96PY6); test: Binding affinity to wild-type human partial length NEK1 (M1 to K278 residues) expressed in bacterial expression system assessed as enzyme remaining activity at 1 uM by Kinomescan assay relative to control
Summary of the method: (§4)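 KINOMEscan competition binding panel of 468 kinases and mutants, compound at 1 μM; binding reported as percent of control.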

[6] = molecular target: Serine/threonine-protein kinase pim-3 (Homo sapiens, UniProt Q86V86); test: Binding affinity to wild-type human partial length PIM3 (G16 to A317 residues) expressed in bacterial expression system assessed as enzyme remaining activity at 1 uM by Kinomescan assay relative to control; summary of the method: as §4
[7] = Antiproliferative activity against human GIST48B cells incubated for 72 hrs by CCK8 assay; type: functional; summary of the method: as §1
[8] = molecular target: Casein kinase I isoform alpha (Homo sapiens, UniProt P48729); test: Binding affinity to wild-type human partial length CSNK1A1 (M1 to L301 residues) expressed in mammalian expression system assessed as enzyme remaining activity at 1 uM by Kinomescan assay relative to control; summary of the method: as §4
[9] = tested on: Mast/stem cell growth factor receptor Kit (Homo sapiens), P10721 [UNDEFINED MUTATION]; test: Inhibition of c-KIT 560 to 578 deletion/T670I double mutant in human GIST5R cells assessed as reduction in STAT3 phosphorylation after 1 hr by Western blot analysis; type: cell-based; summary of the method: as §3
GISTT1 [10] = test: Induction of cell cycle arrest in human GISTT1 cells harboring 560 to 578 deletion/T670I double mutant after 24 hrs; type: functional, cell-based
[11] = tested on: Mast/stem cell growth factor receptor Kit (Homo sapiens), P10721 [UNDEFINED MUTATION]; test: Inhibition of c-KIT 560 to 578 deletion/T670I double mutant in human GISTT1 cells assessed as reduction in c-KIT autophosphorylation at Y703 residue at 0.1 uM to 3 uM after 1 hr by Western blot analysis; type: cell-based; summary of the method: as §3
Mus musculus = test: Inhibition of ERK phosphorylation at T202/Y204 residue in tumor of human GIST5R cells xenografted in nude mouse at 100 mg/kg, po administered as single dose and measured after 2 hrs; type: functional, organism-based
Summary of the method: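 Female nu/nu mice bearing subcutaneous GIST-5R tumors (cells in Matrigel, right flank) given one oral dose of 100 mg/kg in 0.5% methylcellulose/0.4% Tween80. Tumors collected over a 2 h time course. p-c-KIT, p-ERK and p-AKT measured alongside plasma drug levels.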

[12] = tested on: Mast/stem cell growth factor receptor Kit (Homo sapiens), P10721 [UNDEFINED MUTATION]; test: Binding affinity to human partial length c-KIT V559D/[…] double mutant (Y545 to D952 residues) expressed in bacterial expression system assessed as enzyme remaining activity at 1 uM by Kinomescan method relative to control
Summary of the method: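 KINOMEscan binding profile (DiscoverX) run at 1 μM against a panel of 468 kinases and mutants. Read-out is percent of control (%Ctrl) remaining bound.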

[13] = Apparent volume of distribution in mouse at 1 mg/kg, iv measured after 2 to 720 mins by LC-tandem mass spectrometry analysis; type: ADME, organism-based; conditions: in vivo, read-out: Vz; summary of the method: as §2
[14] = tested on: Mast/stem cell growth factor receptor Kit (Homo sapiens), P10721 [UNDEFINED MUTATION]; test: Inhibition of c-KIT 560 to 578 deletion/T670I double mutant in human GIST5R cells assessed as reduction in ERK phosphorylation at T202/Y204 residue at 0.1 uM to 3 uM after 1 hr by Western blot analysis; type: cell-based; summary of the method: as §3
[15] = Selectivity ratio, ratio of inhibition of wild type TEL fused c-KIT (unknown origin) transfected in mouse BAF3 cells assessed as growth inhibition to inhibition of TEL fused c-KIT T670I mutant (unknown origin) transfected in mouse BAF3 cells assessed as growth inhibition; design: species or system Homo sapiens
Summary of the method: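 IL-3 independent BaF3 cells stably expressing tel-c-KIT wt or tel-c-KIT T670I, grown in RPMI 1640 with 10% FBS, 2% L-glutamine, 37 °C, 5% CO2. Suspension cells at 1.5 to 5 × 10^4 cells/mL mixed with serial compound dilutions and incubated 72 h. Viability read by CCK-8 absorbance at 450 nm, normalized to DMSO; GI50 from curve fit. Selectivity is wt GI50 over T670I GI50.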

[16] = molecular target: Mast/stem cell growth factor receptor Kit (Homo sapiens, UniProt P10721); test: Inhibition of wild-type His-tagged c-KIT (unknown origin) expressed in baculovirus infected sf9 cells pre-incubated for 60 mins followed by ATP addition and measured after 1 hr by Z-LYTE assay
[17] = tested on: Mast/stem cell growth factor receptor Kit (Homo sapiens), P10721 [V559G]; test: Inhibition of TEL fused c-KIT V559G mutant (unknown origin) transfected in mouse BAF3 cells assessed as growth inhibition after 72 hrs by CCK8 assay; type: cell-based
Summary of the method: (§5)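 Tel-c-KIT-transformed BaF3 lines (IL-3 independent) kept in RPMI 1640 with 10% FBS, 2% L-glutamine and pen/strep. Cells at 1.5 to 5 × 10^4 cells/mL mixed with graded compound and incubated 72 h at 37 °C, 5% CO2. Viability by CCK-8 absorbance at 450 nm, normalized to DMSO. GI50 from dose–response fit.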

[18] = tested on: Mast/stem cell growth factor receptor Kit (Homo sapiens), P10721 [T670I]; test: Inhibition of TEL fused c-KIT T670I mutant (unknown origin) transfected in mouse BAF3 cells assessed as growth inhibition after 72 hrs by CCK8 assay; type: cell-based; summary of the method: as §5
[19] = Drug level in plasma of nude mouse xenograted with human GIST5R cells at 100 mg/kg, po administered as single dose and measured at 4 hrs; type: ADME, organism-based; conditions: in vivo
Summary of the method: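 GIST-5R xenograft nu/nu mice given a single 100 mg/kg oral dose; plasma drug concentration followed over a time course alongside tumor p-c-KIT, p-ERK and p-AKT.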

Chain of Mast/stem cell growth factor receptor Kit (Homo sapiens), P10721 [UNDEFINED MUTATION] (P10721 whole entry, looked up, stated change not applied, the tested form may be a part): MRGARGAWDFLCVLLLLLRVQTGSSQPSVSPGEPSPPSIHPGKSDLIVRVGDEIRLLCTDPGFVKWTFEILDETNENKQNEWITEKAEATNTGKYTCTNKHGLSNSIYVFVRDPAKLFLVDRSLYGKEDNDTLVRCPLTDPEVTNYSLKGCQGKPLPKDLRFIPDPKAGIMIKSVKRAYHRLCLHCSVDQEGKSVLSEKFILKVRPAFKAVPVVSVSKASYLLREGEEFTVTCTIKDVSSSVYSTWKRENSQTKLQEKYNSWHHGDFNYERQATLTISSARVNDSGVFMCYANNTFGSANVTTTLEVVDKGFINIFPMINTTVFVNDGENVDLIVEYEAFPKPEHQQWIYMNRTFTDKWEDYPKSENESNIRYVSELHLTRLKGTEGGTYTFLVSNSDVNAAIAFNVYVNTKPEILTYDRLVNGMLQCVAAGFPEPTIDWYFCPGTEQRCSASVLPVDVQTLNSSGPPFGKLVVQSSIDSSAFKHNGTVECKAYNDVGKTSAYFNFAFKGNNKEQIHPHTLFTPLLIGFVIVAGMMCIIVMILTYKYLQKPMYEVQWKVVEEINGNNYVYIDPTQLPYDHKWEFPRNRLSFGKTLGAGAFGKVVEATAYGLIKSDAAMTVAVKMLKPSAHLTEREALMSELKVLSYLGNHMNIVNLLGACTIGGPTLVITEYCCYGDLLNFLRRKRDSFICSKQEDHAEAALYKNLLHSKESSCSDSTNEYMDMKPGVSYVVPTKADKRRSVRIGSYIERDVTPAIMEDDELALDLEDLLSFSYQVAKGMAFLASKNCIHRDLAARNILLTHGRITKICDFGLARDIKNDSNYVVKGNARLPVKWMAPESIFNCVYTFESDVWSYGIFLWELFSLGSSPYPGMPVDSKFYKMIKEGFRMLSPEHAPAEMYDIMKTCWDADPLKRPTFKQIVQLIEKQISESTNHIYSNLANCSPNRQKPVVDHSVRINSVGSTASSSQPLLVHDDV
Chain of Mast/stem cell growth factor receptor Kit (Homo sapiens), P10721 [V559G] (P10721 whole entry V559G, the tested form may be a part): as the sequence (P10721 whole entry, looked up, stated change not applied, the tested form may be a part) above, with V559G counted along it
Chain of Casein kinase I isoform alpha (P48729 2-337 limits assumed): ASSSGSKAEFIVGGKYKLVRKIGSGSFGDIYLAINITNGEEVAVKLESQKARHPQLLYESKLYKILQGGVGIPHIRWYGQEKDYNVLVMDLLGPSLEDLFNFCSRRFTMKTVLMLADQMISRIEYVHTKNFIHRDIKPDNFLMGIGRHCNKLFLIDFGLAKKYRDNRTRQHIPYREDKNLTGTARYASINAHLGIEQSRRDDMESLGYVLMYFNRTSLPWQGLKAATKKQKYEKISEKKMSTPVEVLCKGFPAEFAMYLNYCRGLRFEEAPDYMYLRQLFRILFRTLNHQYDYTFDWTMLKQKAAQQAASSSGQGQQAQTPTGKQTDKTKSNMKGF
Chain of Mast/stem cell growth factor receptor Kit (P10721 whole entry, the tested form may be a part): as the sequence (P10721 whole entry, looked up, stated change not applied, the tested form may be a part) above
Chain of Serine/threonine-protein kinase Nek1 (Homo sapiens) (Q96PY6 whole entry, the tested form may be a part): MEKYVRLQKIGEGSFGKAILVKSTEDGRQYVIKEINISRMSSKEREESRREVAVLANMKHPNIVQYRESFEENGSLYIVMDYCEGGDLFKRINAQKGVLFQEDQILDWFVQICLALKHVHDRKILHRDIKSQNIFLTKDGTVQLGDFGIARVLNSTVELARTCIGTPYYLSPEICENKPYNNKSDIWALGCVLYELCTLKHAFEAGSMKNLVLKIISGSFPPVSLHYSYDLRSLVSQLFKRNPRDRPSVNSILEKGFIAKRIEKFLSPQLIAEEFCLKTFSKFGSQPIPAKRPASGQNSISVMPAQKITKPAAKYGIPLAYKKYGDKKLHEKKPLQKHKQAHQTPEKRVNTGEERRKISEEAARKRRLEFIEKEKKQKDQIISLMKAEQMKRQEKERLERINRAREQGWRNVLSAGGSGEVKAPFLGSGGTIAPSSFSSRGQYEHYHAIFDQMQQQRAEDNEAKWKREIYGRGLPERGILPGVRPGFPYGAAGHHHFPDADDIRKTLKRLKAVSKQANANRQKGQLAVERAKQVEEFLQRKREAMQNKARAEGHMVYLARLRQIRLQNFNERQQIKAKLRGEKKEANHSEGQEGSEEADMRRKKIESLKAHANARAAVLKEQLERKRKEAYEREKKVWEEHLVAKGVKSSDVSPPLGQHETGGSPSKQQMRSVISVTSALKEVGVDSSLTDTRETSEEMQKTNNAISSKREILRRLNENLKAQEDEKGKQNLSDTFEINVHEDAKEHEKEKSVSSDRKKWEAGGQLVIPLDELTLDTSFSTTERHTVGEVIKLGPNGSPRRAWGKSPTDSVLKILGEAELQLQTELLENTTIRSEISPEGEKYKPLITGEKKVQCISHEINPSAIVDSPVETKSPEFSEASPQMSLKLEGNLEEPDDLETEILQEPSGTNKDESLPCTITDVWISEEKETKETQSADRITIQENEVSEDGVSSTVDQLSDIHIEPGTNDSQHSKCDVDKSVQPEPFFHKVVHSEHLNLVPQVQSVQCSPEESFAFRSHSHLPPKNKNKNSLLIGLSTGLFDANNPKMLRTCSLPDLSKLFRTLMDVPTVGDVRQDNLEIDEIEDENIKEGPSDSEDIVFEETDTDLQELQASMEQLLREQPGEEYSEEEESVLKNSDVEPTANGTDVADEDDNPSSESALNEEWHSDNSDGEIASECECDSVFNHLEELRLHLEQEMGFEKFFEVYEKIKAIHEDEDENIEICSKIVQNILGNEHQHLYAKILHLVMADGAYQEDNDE
Chain of Mast/stem cell growth factor receptor Kit (Homo sapiens), P10721 [T670I] (P10721 whole entry T670I, the tested form may be a part): as the sequence (P10721 whole entry, looked up, stated change not applied, the tested form may be a part) above, with T670I counted along it

Question: What does the source list for `O=C(CC(=O)Nc1ccc2c(/C=C/c3ccccn3)n[nH]c2c1)Nc1cccc(F)c1`?
Answer: GI50 (GISTT1 [1]): 52 nM; Cmax [2]: 3020 ng/mL; inhibition [3]: Active; Activity (GISTT1 [4]): Dose-dependent effect; Activity [5]: 0%; Activity [6]: 0%; GI50 [7]: > 10000 nM; Activity [8]: 0.2%; inhibition [9]: Dose-dependent effect; Activity (GISTT1 [10]): Dose-dependent effect; inhibition [11]: Active; inhibition (Mus musculus): inactive; Activity [12]: < 1%; Vd [13]: 5.7 L/kg; inhibition [14]: Active; RatioGI50 [15]: 26; IC50 [16]: 536 nM; GI50 [17]: 26 nM; GI50 [18]: 44 nM; Drug uptake [19]: Not Active
